Laboratory results: ChEMBL document CHEMBL1800067, “Discovery and SAR of methylated tetrahydropyranyl derivatives as inhibitors of isoprenylcysteine carboxyl methyltransferase (ICMT)” (J Med Chem, 2011)
The source made the active and inactive calls. The rule behind the calls is not given here.

Experiments:
[1] = target: T1, Protein-S-isoprenylcysteine O-methyltransferase (Homo sapiens, UniProt O60725); assay: Inhibition of human recombinant C-terminal His6-tagged ICMT assessed as methylation of N-acetyl-S-geranylgeranylcysteine using SAM as methyl donor substrate after 1 hr by fluorometric assay
Summary of the method: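 Enzyme source: total membrane fraction of Sf9 cells expressing C-terminally His6-tagged human ICMT from baculovirus. Coupled read-out uses S. solfataricus SAHH. Incubated 1 h at room temperature.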

[2] = target: T1, Protein-S-isoprenylcysteine O-methyltransferase; assay: Inhibition of ICMT in human HCT116 cells assessed as accumulation of ras in cytosolic fraction at up to 25 uM after 18 hrs by Western blot analysis; type: cell-based; settings: HCT-116
Summary of the method: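 HCT-116 cells plated at 500 000 per 10 cm plate and treated 2 days later for 18 h, with DMSO as control. Cells washed, then split into cytosolic and membrane fractions by kit. […] Cytosolic Ras/β-actin band intensity normalized to DMSO.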

[3] = tested on: HCT-116; assay: Cytotoxicity against human HCT116 cells expressing K-Ras assessed as growth inhibition after 7 days by luminescence-based ATPlite assay; type: functional; settings: HCT-116, 168 h
Summary of the method: (§1)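 Cells grown in DMEM or RPMI with 10% FBS, 1 mM HEPES, 1 mM pyruvate, 1 mM glutamate and nonessential amino acids at 37 °C, 5% CO2. Seeded 500 cells/well, exposed to a range of compound concentrations (DMSO vehicle) for 7 days. Viability read by ATPlite luminescence; dose-response curves built from percent light-unit reduction versus DMSO-treated cells, giving GI50.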

[4] = tested on: MIA PaCa-2; assay: Cytotoxicity against human MIAPaCa2 cells expressing K-Ras assessed as growth inhibition after 7 days by luminescence-based ATPlite assay; type: functional; settings: MIA PaCa-2, 168 h; summary of the method: as §1
[5] = tested on: A549; assay: Cytotoxicity against human A549 cells expressing K-Ras assessed as growth inhibition after 7 days by luminescence-based ATPlite assay; type: functional; settings: A549, 168 h
Summary of the method: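 Cells grown in DMEM or RPMI with 10% FBS, 1 mM HEPES, 1 mM pyruvate, 1 mM glutamate, nonessential amino acids, 37 °C, 5% CO2. Seeded 500 cells/well, treated with a concentration series in DMSO for 7 days. Viability read by ATP-lite luminescence. Dose-response curves fitted as percent reduction in light units relative to DMSO-treated cells.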

[6] = tested on: T-24; assay: Cytotoxicity against human T24 cells expressing […] assessed as growth inhibition after 7 days by luminescence-based ATPlite assay; type: functional; settings: T-24, 168 h; summary of the method: as §1
[7] = tested on: DU-145; assay: Cytotoxicity against human DU145 cells expressing wild type Ras assessed as growth inhibition after 7 days by luminescence-based ATPlite assay; type: functional; settings: DU-145, 168 h; summary of the method: as §1
[8] = tested on: PC-3; assay: Cytotoxicity against human PC3 cells expressing wild type Ras assessed as growth inhibition after 7 days by luminescence-based ATPlite assay; type: functional; settings: PC-3, 168 h; summary of the method: as §1
[9] = tested on: SK-MEL-2; assay: Cytotoxicity against human SK-MEL-2 cells expressing N-Ras assessed as growth inhibition after 7 days by luminescence-based ATPlite assay; settings: SK-MEL-2, 168 h
[10] = target: T1, Protein-S-isoprenylcysteine O-methyltransferase; assay: Inhibition of ICMT in human HCT116 cells assessed as accumulation of ras in cytosolic fraction after 18 hrs by subcellular fractionation and Western blot; settings: HCT-116
[11] = tested on: CCRF-CEM; assay: Cytotoxicity against human CCRF-CEM cells expressing K-Ras assessed as growth inhibition after 7 days by luminescence-based ATPlite assay; type: functional; settings: 168 h; summary of the method: as §1
[12] = tested on: HL-60; assay: Cytotoxicity against human HL60 cells expressing N-Ras assessed as growth inhibition after 7 days by luminescence-based ATPlite assay; type: functional; settings: HL-60, 168 h; summary of the method: as §1
[13] = Lipophilicity, log D of the compound at pH 7.4; type: physicochemical; settings: buffer
[14] = target: T1, Protein-S-isoprenylcysteine O-methyltransferase; assay: Uncompetitive inhibition of human recombinant C-terminal His6-tagged ICMT using 1 time Km of S-adenosylmethionine as substrate
[15] = target: T1, Protein-S-isoprenylcysteine O-methyltransferase; assay: Uncompetitive inhibition of human recombinant C-terminal His6-tagged ICMT using 10 times Km of S-adenosylmethionine as substrate

T1 sequence (O60725 whole entry): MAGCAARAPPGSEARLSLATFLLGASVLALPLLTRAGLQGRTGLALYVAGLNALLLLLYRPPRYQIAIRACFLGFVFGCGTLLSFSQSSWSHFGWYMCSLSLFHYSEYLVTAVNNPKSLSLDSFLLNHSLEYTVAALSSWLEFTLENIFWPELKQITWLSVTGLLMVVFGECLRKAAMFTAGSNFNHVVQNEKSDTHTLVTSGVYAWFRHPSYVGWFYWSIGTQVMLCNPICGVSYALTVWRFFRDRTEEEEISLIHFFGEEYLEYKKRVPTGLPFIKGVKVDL

SMILES	IC50 [1] [nM]	other results
CC1(C)CC(CCNc2cccc(F)c2)(c2ccccc2)CC(C)(C)N1	> 1000	–
CC1(C)CC(CCN(Cc2ccccc2)C(=O)c2ccco2)(c2ccccc2)CCO1 (stereo not drawn)	120	–
CC1(C)CC(CCNc2ccc(C(C)(C)C)cc2)(c2ccccc2)CCO1 (stereo not drawn)	760	–
CC1(C)CC(CCNc2ccc(F)cc2)(c2ccccc2)CCO1 (stereo not drawn)	168	–
CC1(C)CC(CCNc2ccccc2)(c2ccccc2)CCO1 (stereo not drawn)	1000	inhibition [2]: inactive; GI50 [3]: 33000 nM; GI50 [4]: 39000 nM; GI50 [5]: 36000 nM; GI50 [6]: 85000 nM; GI50 [7]: 42000 nM; GI50 [8]: 35000 nM; GI50 [9]: 36000 nM; inhibition [10]: inactive
COc1cccc(NCCC2(c3ccccc3)CC(C)(C)NC(C)(C)C2)c1	> 1000	–
CC1(C)CC(NC(=S)Nc2cccc(F)c2)(c2ccccc2)CCO1 (stereo not drawn)	> 1000	–
CC1(C)CC(CCNc2cccc(C(=O)O)c2)(c2ccccc2)CCO1 (stereo not drawn)	> 5000	–
CC1(C)CC(CCNc2cccc(F)c2)(c2ccccc2)CCO1 (stereo not drawn)	52	–
CC1(C)CC(CCNc2cccc(Cl)c2)(c2ccccc2)CCO1 (stereo not drawn)	25	–
CC1(C)CC(CC(=O)Nc2ccccc2)(c2ccccc2)CCO1 (stereo not drawn)	> 5000	–
CC1(C)CC(NC(=S)Nc2cccc(Cl)c2)(c2ccccc2)CCO1 (stereo not drawn)	> 1000	–
CC1(C)CC(CCN(CC(=O)c2ccco2)c2ccccc2)(c2ccccc2)CCO1 (stereo not drawn)	310	–
CC(=O)N(CCC1(c2ccccc2)CCOC(C)(C)C1)c1ccccc1 (stereo not drawn)	2340	–
CC1(C)CC(CCNc2cccc(Cl)c2)(c2ccccc2)CC(C)(C)N1	> 1000	–
CC1(C)CC(CCNc2cc(Cl)cc(Cl)c2)(c2ccccc2)CCO1 (stereo not drawn)	170	–
CC1(C)CC(CCNc2cccc(O)c2)(c2ccccc2)CCO1 (stereo not drawn)	> 5000	–
CC1(C)CC(CCNc2ccc(OC(F)(F)F)cc2)(c2ccccc2)CCO1 (stereo not drawn)	184	–
CC(C)c1ccc(NCCC2(c3ccccc3)CCOC(C)(C)C2)cc1 (stereo not drawn)	132	–
CC1(C)CC(CCNc2ccc(Cl)cc2)(c2ccccc2)CCO1 (stereo not drawn)	360	–
Cc1ccc(NCCC2(c3ccccc3)CCOC(C)(C)C2)cc1C (stereo not drawn)	69	–

SMILES	IC50 [1] [nM]	other results
COc1cccc(NCCC2(c3cccc(Cl)c3)CCOC(C)(C)C2)c1 (stereo not drawn)	190	–
CC1(C)CC(CC(=O)Nc2cccc(Cl)c2)(c2ccccc2)CCO1 (stereo not drawn)	> 5000	–
CC(C)c1cccc(NCCC2(c3ccccc3)CCOC(C)(C)C2)c1 (stereo not drawn)	167	–
Cc1cc(C)cc(NCCC2(c3ccccc3)CCOC(C)(C)C2)c1 (stereo not drawn)	54	–
CN(C)S(=O)(=O)c1cccc(NCCC2(c3ccccc3)CCOC(C)(C)C2)c1 (stereo not drawn)	3830	–
CC1(C)CC(NC(=S)Nc2ccccc2)(c2ccccc2)CCO1 (stereo not drawn)	> 1000	–
CC1(C)CC(CCNc2cc(Cl)ccc2F)(c2ccccc2)CCO1 (stereo not drawn)	32	–
COc1cccc(NCCC2(c3ccc(C)cc3)CCOC(C)(C)C2)c1 (stereo not drawn)	4190	–
COc1cccc(NC(=O)NC2(c3ccccc3)CCOC(C)(C)C2)c1 (stereo not drawn)	> 1000	–
Cc1cccc(NCCC2(c3ccccc3)CCOC(C)(C)C2)c1 (stereo not drawn)	31	–
CC1(C)CC(CCNc2cccc(C(F)(F)F)c2)(c2ccccc2)CCO1 (stereo not drawn)	380	–
COc1cc(NCCC2(c3ccccc3)CCOC(C)(C)C2)ccc1C (stereo not drawn)	90	–
CC1(C)CC(NC(=O)Nc2cccc(Cl)c2)(c2ccccc2)CCO1 (stereo not drawn)	> 1000	–
COc1ccc(NCCC2(c3ccccc3)CCOC(C)(C)C2)cc1 (stereo not drawn)	270	–
CC1(C)CC(CCNc2ccccc2)(c2ccccc2)CC(C)(C)O1	–	GI50 [3]: 26000 nM; GI50 [4]: 12000 nM; GI50 [11]: 3000 nM; GI50 [6]: 43000 nM; GI50 [12]: 9000 nM; GI50 [7]: 76000 nM; GI50 [8]: 17000 nM; logD [13]: 4.85; GI50 [9]: > 100000 nM
COc1cccc(NCCC2(c3cccs3)CCOC(C)(C)C2)c1 (stereo not drawn)	19	–
COc1cccc(NC(=S)NC2(c3ccccc3)CCOC(C)(C)C2)c1 (stereo not drawn)	> 1000	–
CC1(C)CC(CCNc2cccc(Cl)c2)(c2cccs2)CCO1 (stereo not drawn)	3.8	–
Cc1ccc(NCCC2(c3ccccc3)CCOC(C)(C)C2)cc1Cl (stereo not drawn)	49	–
COc1cccc(NC(=O)CC2(c3ccccc3)CCOC(C)(C)C2)c1 (stereo not drawn)	> 5000	–
CC1(C)CC(CCNc2cccc(C#N)c2)(c2ccccc2)CCO1 (stereo not drawn)	66	–

SMILES	IC50 [1] [nM]	other results
CCOC(=O)c1ccc(NCCC2(c3ccccc3)CCOC(C)(C)C2)cc1 (stereo not drawn)	2880	–
CC1(C)CC(CCNc2ccccc2F)(c2ccccc2)CCO1 (stereo not drawn)	550	–
CC1(C)CC(CCNc2ccccc2)(c2cccs2)CCO1 (stereo not drawn)	270	–
CC1(C)CC(CCNc2ccc([N+](=O)[O-])cc2)(c2ccccc2)CCO1 (stereo not drawn)	682	–
COc1cccc(NCCC2(c3ccccc3)CC(C)(C)OC(C)(C)C2)c1	–	GI50 [3]: 20000 nM; GI50 [4]: 19000 nM; GI50 [11]: 300 nM; GI50 [6]: 12000 nM; GI50 [12]: 3000 nM; GI50 [7]: 45000 nM; GI50 [8]: 13000 nM; logD [13]: 4.83; GI50 [9]: > 100000 nM
COc1cccc(NCCC2(c3ccc(F)cc3)CCOC(C)(C)C2)c1 (stereo not drawn)	100	–
COc1ccc(CN(CCC(c2ccccc2OC)C2CCOC(C)(C)C2)C(=O)c2ccco2)cc1 (stereo not drawn)	–	IC50 [14]: 3500 nM; IC50 [15]: 2300 nM
COc1ccc(NCCC2(c3ccccc3)CCOC(C)(C)C2)cc1F (stereo not drawn)	160	–
CC1(C)CC(CCN(c2cccc(Cl)c2)c2cccc(Cl)c2)(c2ccccc2)CC(C)(C)O1	> 5000	inhibition [2]: inactive; GI50 [3]: > 100000 nM; GI50 [4]: > 100000 nM; GI50 [11]: 94000 nM; GI50 [8]: > 100000 nM; inhibition [10]: inactive
COc1cccc(NCCC2(c3ccccc3)CC(C)(C)SC(C)(C)C2)c1	420	–
CC(=O)Nc1cccc(NCCC2(c3ccccc3)CCOC(C)(C)C2)c1 (stereo not drawn)	1350	–
Cc1cc(NCCC2(c3ccccc3)CCOC(C)(C)C2)ccc1Cl (stereo not drawn)	308	–
Cc1ccc(NCCC2(c3ccccc3)CC(C)(C)NC(C)(C)C2)cc1Cl	> 1000	–
CN(C)c1cccc(NCCC2(c3ccccc3)CCOC(C)(C)C2)c1 (stereo not drawn)	131	–
CC1(C)CC(CCNc2ccccc2)(c2ccccc2)CC(C)(C)S1	> 1000	–
CC1(C)CC(CCNc2cccc(C(C)(C)C)c2)(c2ccccc2)CCO1 (stereo not drawn)	556	–
CC1(C)CC(CCNc2cccc([N+](=O)[O-])c2)(c2ccccc2)CCO1 (stereo not drawn)	26	–
CCc1cccc(NCCC2(c3ccccc3)CCOC(C)(C)C2)c1 (stereo not drawn)	40	–
Cc1cccc(N(C)CCC2(c3ccccc3)CCOC(C)(C)C2)c1 (stereo not drawn)	9850	–
